ChEMBL document CHEMBL2021854, “2-Aminopyrimidine based 4-aminoquinoline anti-plasmodial agents. Synthesis, biological activity, structure-activity relationship and mode of action studies” (Eur J Med Chem, 2012)
pEC50, pIC50: −log10 of the molar value.

Legend:
[1] = Inhibition of beta-hematin formation assessed as Ferriprotoporphyrin IX biomineralisation after 24 hrs; type: functional
Procedure, shortened: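 Hemin (0.5 mg/ml in DMSO) was mixed with 0.5 M sodium acetate pH 4.4 and compound, then incubated for 24 h at 37 °C. The pellet was washed with DMSO to remove unreacted hemin and dissolved in 0.1 N NaOH, with A405 read. Percent inhibition was taken versus solvent control, and IC50 by curve fitting.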

[2] = Cytotoxicity against MDCK cells assessed as cell viability by colorimetric formazan-based MTS assay; parameters: species or system Canis lupus familiaris; details: dog, MDCK cells
Procedure, shortened: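 Cytotoxicity on MDCK cells; 50% cytotoxic concentration from cell viability measured by colorimetric formazan-based MTS assay.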

[3] = Cytotoxicity against MDCK cells assessed as minimum compound concentration required to causes microscopically detectable alteration of normal cell morphology; type: cell-based, Canis lupus familiaris; details: dog
Procedure, shortened: (§1)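 Confluent, non-proliferating cell cultures were exposed to the compounds. The endpoint was the minimum concentration producing a microscopically detectable alteration of normal cell morphology.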

[4] = Cytotoxicity against african green monkey Vero cells assessed as minimum compound concentration required to causes microscopically detectable alteration of normal cell morphology; type: cell-based; details: chlorocebus sabaeus; procedure, shortened: as §1
[5] = tested on: Human respirovirus 3; assay: Antiviral activity against Parainfluenza-3 virus infected in african green monkey Vero cells assessed as inhibition of virus-induced cytopathogenicity after 4 days; type: functional, organism-based; details: Human respirovirus 3, Vero, 96 h
Procedure, shortened: (§2)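 Confluent HEL, Vero or HeLa monolayers were inoculated with 100 CCID50 of virus in the presence of varying concentrations of compound. Cytopathicity was scored when it reached completion in untreated, virus-infected control cultures.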

[6] = tested on: Sindbis virus; assay: Antiviral activity against Sindbis virus infected in african green monkey Vero cells assessed as inhibition of virus-induced cytopathogenicity after 4 days; type: functional, organism-based; details: 96 h; procedure, shortened: as §2
[7] = Cytotoxicity against human HeLa cells assessed as minimum compound concentration required to causes microscopically detectable alteration of normal cell morphology; type: cell-based; procedure, shortened: as §1
[8] = tested on: Vesicular stomatitis virus; assay: Antiviral activity against Vesicular stomatitis virus infected in HeLa cells assessed as inhibition of virus-induced cytopathogenicity after 4 days; type: functional, organism-based; details: 96 h
Procedure, shortened: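 Confluent HEL or HeLa monolayers infected with 100 CCID50 of virus in the presence of varying compound concentrations.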

[9] = tested on: Coxsackievirus B4; assay: Antiviral activity against Coxsackie virus B4 infected in human HeLa cells assessed as inhibition of virus-induced cytopathogenicity after 4 days; type: functional, organism-based; details: Enterovirus B, 96 h; procedure, shortened: as §2
[10] = tested on: Respiratory syncytial virus; assay: Antiviral activity against Respiratory syncytial virus infected in human HeLa cells assessed as inhibition of virus-induced cytopathogenicity after 4 days; type: functional, organism-based; details: 96 h; procedure, shortened: as §2
[11] = tested on: Influenza B virus; assay: Antiviral activity against Influenza B virus infected in MDCK cells assessed as reduction visual scoring of virus-induced cytopathogenicity after 4 days; type: functional, organism-based; details: 96 h
Procedure, shortened: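 MDCK monolayers infected with 100 CCID50 of influenza A (H1N1 or H3N2) or influenza B, with varying compound concentrations. Cytopathicity read when untreated infected controls reached complete CPE.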

[12] = tested on: Influenza A virus; assay: Antiviral activity against Influenza A virus H1N1 infected in MDCK cells assessed as inhibition of virus-induced cytopathogenicity after 4 days by colorimetric formazan-based MTS assay; type: functional, organism-based; details: 96 h
[13] = tested on: Influenza A virus; assay: Antiviral activity against Influenza A virus H3N2 infected in MDCK cells assessed as inhibition of virus-induced cytopathogenicity after 4 days by colorimetric formazan-based MTS assay; type: functional, organism-based; details: 96 h

SMILES	pIC50 [1]	CC50 [2]	MCC [3]	MCC [4]	pEC50 [5]	pEC50 [6]	MCC [7]	pEC50 [8]	pEC50 [9]	pEC50 [10]	pEC50 [11]	pEC50 [12]	pEC50 [13]
CCN(CC)CCCC(C)Nc1ccnc2cc(Cl)ccc12 (stereo not drawn) [CHLOROQUINE]	4.74	–	–	–	–	–	–	–	–	–	–	–	–
NC(=O)c1ncn([C@@H]2O[C@H](CO)[C@@H](O)[C@H]2O)n1 [RIBAVIRIN]	–	> 100 µM	> 100 µM	> 250 µM	4.54	< 3.60	> 250 µM	< 3.60	< 3.60	< 3.60	5.15	5.17	5.25
